From ChEMBL document CHEMBL5136969, “A niclosamide-tobramycin hybrid adjuvant potentiates cefiderocol against P. aeruginosa” (2021)
Calls of active or inactive are those of the source.

Key:
[1] = test system: Escherichia coli; assay: Potentiation of aztreonam-induced antibiotic activity against Escherichia coli ATCC 25922 assessed as MIC fold reduction at 8 ug/ml after 18 hrs by microbroth dilution method; format: functional; conditions: dose 8 µg/ml
Procedure, shortened: (§1)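 Initial screen in MHB using a fixed 8 μg mL−1 of adjuvant combined with each antibiotic under 2-fold dilution. Broth microdilution used about 5 × 10^5 CFU/mL at 37 °C for 18 h, with visible turbidity read and confirmed at 590 nm. Fold-potentiation = antibiotic MIC alone ÷ antibiotic MIC with adjuvant.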

[2] = test system: Pseudomonas aeruginosa; assay: Antibacterial activity against MDR clinical isolate Pseudomonas aeruginosa PA109084 assessed as reduction in bacterial growth after 18 hrs in presence of cefiderocol by microbroth dilution method; format: functional
Procedure, shortened: (§2)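 Checkerboard in MHB. Cefiderocol was 2-fold serially diluted along one axis and the adjuvant along the other. Inoculum was prepared from 0.5 McFarland saline suspensions diluted 1:50 in MHB, giving about 5 × 10^5 CFU/mL final. Plates ran 18 h at 37 °C, with turbidity confirmed at 590 nm. FIC = combination MIC ÷ MIC alone for each agent, and FIC index = sum of both. Interpretation: ≤0.5 synergy, >0.5–4 additive, >4 antagonism.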

[3] = test system: Enterobacter cloacae; assay: Antibacterial activity against Enterobacter cloacae 118564 assessed as potentiation of cefiderocol antibacterial activity by measuring FIC after 18 hrs by microbroth dilution method; format: functional
Procedure, shortened: (§3)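 Checkerboard in Mueller-Hinton broth: cefiderocol 2-fold diluted on one axis, adjuvant 2-fold on the other. Overnight cultures were adjusted to 0.5 McFarland in saline, diluted 1:50 in MHB, and inoculated at about 5 × 10^5 CFU/mL. Incubation was 18 h at 37 °C. Turbidity was read visually and confirmed at 590 nm. FIC index = FIC of antibiotic + FIC of adjuvant; ≤0.5 synergy, >4 antagonism.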

[4] = test system: Pseudomonas aeruginosa; assay: Potentiation of piperacilin-induced antibiotic activity against Pseudomonas aeruginosa PAO1 assessed as MIC fold reduction at 8 ug/ml after 18 hrs by microbroth dilution method; format: functional; conditions: dose 8 µg/ml
[5] = test system: Pseudomonas aeruginosa; assay: Potentiation of cotrimoxazole-induced antibiotic activity against Pseudomonas aeruginosa PAO1 assessed as MIC fold reduction at 8 ug/ml after 18 hrs by microbroth dilution method; format: functional; conditions: dose 8 µg/ml
Procedure, shortened: (§4)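 Adjuvant held at a fixed 8 μg/mL while the antibiotic was 2-fold serially diluted in Mueller-Hinton broth (MHB), per CLSI microbroth dilution. Overnight cultures were adjusted in saline to 0.5 McFarland, then diluted 1:50 in MHB to about 5 × 10^5 CFU/mL final, and incubated 18 h at 37 °C. MIC was the lowest concentration with no visible turbidity, confirmed at 590 nm. Fold potentiation = MIC alone / MIC with adjuvant.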

[6] = test system: Pseudomonas aeruginosa; assay: Antibacterial activity against colistin-resistant clinical isolate Pseudomonas aeruginosa PA91433 assessed as potentiation of cefiderocol antibacterial activity by measuring FIC index after 18 hrs by microbroth dilution method; format: functional
Procedure, shortened: (§5)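 Checkerboard in MHB (iron-replete, not iron-depleted CAMHB). Cefiderocol was 2-fold serially diluted along one axis and the adjuvant along the other. Inoculum was 0.5 McFarland diluted 1:50, about 5 × 10^5 CFU/mL final. Incubation was 18 h at 37 °C, with turbidity read visually and confirmed at 590 nm. FIC was the MIC in combination over the MIC alone for each agent, and the FIC index was their sum. Cut-offs were ≤0.5 synergy, >0.5–4 additive, >4 antagonism.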

[7] = test system: Pseudomonas aeruginosa; assay: Antibacterial activity against MDR clinical isolate Pseudomonas aeruginosa PA109084 assessed as reduction in bacterial growth after 18 hrs by microbroth dilution method; format: functional
Procedure, shortened: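 CLSI broth microdilution. Overnight cultures were adjusted in saline to 0.5 McFarland, diluted 1:50 in Mueller-Hinton broth (MHB), and inoculated at about 5 × 10^5 CFU/mL. Agents were 2-fold serially diluted in MHB, mixed 1:1 with inoculum, and held at 37 °C for 18 h. MIC was the lowest concentration with no visible turbidity, confirmed at 590 nm.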

[8] = test system: Acinetobacter baumannii; assay: Potentiation of aztreonam-induced antibiotic activity against Acinetobacter baumannii ATCC 17978 assessed as MIC fold reduction at 8 ug/ml after 18 hrs by microbroth dilution method; format: functional; conditions: dose 8 µg/ml; procedure, shortened: as §1
[9] = test system: Klebsiella pneumoniae; assay: Antibacterial activity against Klebsiella pneumoniae KP113250 assessed as reduction in bacterial growth after 18 hrs by microbroth dilution method; format: functional
Procedure, shortened: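 CLSI microbroth dilution in MHB. Overnight cultures were adjusted to 0.5 McFarland in saline, diluted 1:50, and inoculated at about 5 × 10^5 CFU/mL. Agents were 2-fold serially diluted and incubated 18 h at 37 °C. MIC is the lowest concentration without visible turbidity, confirmed by absorbance at 590 nm. Medium with and without cells served as controls.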

[10] = test system: Pseudomonas aeruginosa; assay: Potentiation of cefiderocol-induced antibiotic activity against MDR clinical isolate Pseudomonas aeruginosa PA259 assessed as MIC fold reduction at 8 ug/ml after 18 hrs by microbroth dilution method; format: functional, organism-based; conditions: dose 8.0 µg/ml; procedure, shortened: as §1
[11] = test system: Pseudomonas aeruginosa; assay: Antibacterial activity against MDR clinical isolate Pseudomonas aeruginosa PA264 assessed as potentiation of cefiderocol antibacterial activity by measuring FIC index after 18 hrs by microbroth dilution method; format: functional; procedure, shortened: as §5
[12] = test system: Pseudomonas aeruginosa; assay: Potentiation of cefotaxime-induced antibiotic activity against MDR clinical isolate Pseudomonas aeruginosa PA260 assessed as MIC fold reduction at 8 ug/ml after 18 hrs by microbroth dilution method; format: functional, organism-based; conditions: dose 8.0 µg/ml; procedure, shortened: as §1
[13] = test system: Pseudomonas aeruginosa; assay: Potentiation of cefotaxime-induced antibiotic activity against […] Pseudomonas aeruginosa PAO1 assessed as MIC fold reduction at 8 ug/ml after 18 hrs by microbroth dilution method; format: functional, organism-based; conditions: dose 8.0 µg/ml; procedure, shortened: as §4
[14] = test system: Pseudomonas aeruginosa; assay: Potentiation of colistin-induced antibiotic activity against Pseudomonas aeruginosa PAO1 assessed as MIC fold reduction at 8 ug/ml after 18 hrs by microbroth dilution method; format: functional; conditions: dose 8 µg/ml; procedure, shortened: as §4
[15] = test system: Pseudomonas aeruginosa; assay: Antibacterial activity against MDR clinical isolate Pseudomonas aeruginosa PA260 assessed as reduction in bacterial growth after 18 hrs in presence of cefiderocol by microbroth dilution method; format: functional; procedure, shortened: as §2
[16] = test system: Pseudomonas aeruginosa; assay: Antibacterial activity against colistin-resistant clinical isolate Pseudomonas aeruginosa PA91433 assessed as reduction in bacterial growth after 18 hrs by microbroth dilution method; format: functional
Procedure, shortened: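 Broth microdilution per CLSI in Mueller-Hinton broth (MHB). Overnight cultures were adjusted to 0.5 McFarland in saline, diluted 1:50 in MHB, and added at about 5 × 10^5 CFU/mL final to equal volumes of 2-fold serial dilutions of agent. Incubation was 18 h at 37 °C. MIC was the lowest concentration with no visible turbidity, confirmed by absorbance at 590 nm.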

[17] = test system: Pseudomonas aeruginosa; assay: Antibacterial activity against MDR clinical isolate Pseudomonas aeruginosa PA259 assessed as potentiation of cefiderocol antibacterial activity by measuring FIC index after 18 hrs by microbroth dilution method; format: functional; procedure, shortened: as §2
[18] = test system: Escherichia coli; assay: Antibacterial activity against Escherichia coli ATCC 25922 assessed as reduction in bacterial growth after 18 hrs in presence of cefiderocol by microbroth dilution method; format: functional; procedure, shortened: as §3
[19] = test system: Pseudomonas aeruginosa; assay: Antibacterial activity against MDR clinical isolate Pseudomonas aeruginosa PA108590 assessed as reduction in bacterial growth after 18 hrs in presence of cefiderocol by microbroth dilution method; format: functional; procedure, shortened: as §2
[20] = test system: Pseudomonas aeruginosa; assay: Antibacterial activity against MDR clinical isolate Pseudomonas aeruginosa PA109084 assessed as potentiation of cefiderocol antibacterial activity by measuring FIC index after 18 hrs by microbroth dilution method; format: functional; procedure, shortened: as §2
[21] = test system: Pseudomonas aeruginosa; assay: Antibacterial activity against colistin-resistant clinical isolate Pseudomonas aeruginosa PA101243 assessed as reduction in bacterial growth after 18 hrs in presence of cefiderocol by microbroth dilution method; format: functional; procedure, shortened: as §5

NC[C@H]1O[C@H](O[C@H]2[C@H](OCCCCc3cn(-c4ccc(NC(=O)c5cc(Cl)ccc5O)cc4)nn3)[C@@H](O[C@H]3O[C@H](CO)[C@@H](O)[C@H](N)[C@H]3O)[C@H](N)C[C@@H]2N)[C@H](N)C[C@@H]1O
fold change (FC) [1]: 4 | MIC [2]: 0.5 µg/mL | FIC [3]: 1 | fold change (FC) [4]: 4 | fold change (FC) [5]: 4 | FIC [6]: 0.016 | MIC [7]: > 128 µg/mL | fold change (FC) [8]: 4 | MIC [9]: > 128 µg/mL | Activity [10]: Active | FIC [11]: 0.125 | Activity [12]: Active | Activity [13]: Active | fold change (FC) [14]: 4 | MIC [15]: 0.125 µg/mL | MIC [16]: > 128 µg/mL | FIC [17]: 0.031 | MIC [18]: 0.25 µg/mL | MIC [19]: 4 µg/mL | FIC [20]: 0.004 | MIC [21]: 2 µg/mL
